Data taken from paper PMC4957400 (MedChemComm, 2016).
“Also recorded” adds a separate entry of the source. Numbered stars: 1 amine (or outer) side, 2 acyl side, 3 side chain; on linkers, the order of the positions; unused ones are H or OH. Suc = O=C(CCC(=O)[*:2])[*:1]

What was measured:
[1] = tested on: HIV-1 capsid protein p24 production; format: cell-based; settings: p24 ELISA; for inhibition of p24 expression: 40 μM; for suppression of HIV replication / inhibition of p24 / inhibition of the production of p24: initial screen; for suppression of HIV replication / inhibition of p24: 100 μM; for inhibition of the production of p24: 10 μM
[2] = molecular target: HIV-1 RRE IIB RNA; assay: Dissociation constants by electrophoretic mobility shift assay; format: binding; settings: EMSA, average of at least three experiments
[3] = tested on: U87 CXCR4 human glioblastoma cell line stably transfected with CD4 and CXCR4; assay: MTT toxicity assay; format: cell-based; settings: for toxicity (MTT assay): U87 CXCR4 cells, concentrations up to 100 μM; for cell viability (MTT assay in parallel with second p24 screening): at 40 μM
Outline: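 MTT viability read in U87 human glioblastoma cells stably transfected with CD4 and CXCR4, with cells receiving no compound as the control. It was run as a toxicity screen of test peptides and again in parallel with the second p24 ELISA screen of HIV replication.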

[4] = molecular target: wild-type RRE IIB RNA; settings: EMSA; cited from earlier work

(KACRKK)2*KLKBBAY [Peptide A6]
inhibition of p24 expression [1]: approximately 90%
suppression of HIV replication / inhibition of p24 [1]: greatly suppressed HIV replication; also recorded: complete or virtually complete inhibition of p24
Kd [2]: 0.06 ± 0.01 µM
toxicity (MTT assay) [3]: slight toxicity; also recorded: nearly non-toxic
cell viability (MTT assay in parallel with second p24 screening) [3]: confirmed cell viability

(KKACRK)2*KLKBBAY [Peptide A7]
inhibition of p24 expression [1]: approximately 90%
inhibition of the production of p24 [1]: 60%
suppression of HIV replication / inhibition of p24 [1]: greatly suppressed HIV replication; also recorded: complete or virtually complete inhibition of p24
Kd [2]: 0.07 ± 0.03 µM
toxicity (MTT assay) [3]: cytotoxicity in a dose-dependent manner; also recorded: moderate toxicity
cell viability (MTT assay in parallel with second p24 screening) [3]: confirmed cell viability

(KKBBAK)2*LLKY [Peptide A8]
Kd [2]: 0.66 ± 0.09 µM

(KKK)2*KACRLKY [Peptide A3]
suppression of HIV replication / inhibition of p24 [1]: greatly suppressed HIV replication
Kd [2]: 0.14 ± 0.05 µM

(KKK)2*KLKACRY [Peptide A4]
suppression of HIV replication / inhibition of p24 [1]: greatly suppressed HIV replication; also recorded: complete or virtually complete inhibition of p24
Kd [2]: 0.02 ± 0.004 µM
toxicity (MTT assay) [3]: slight toxicity

(KKK)2*LKBBAKBBAY [Peptide A1]
suppression of HIV replication / inhibition of p24 [1]: greatly suppressed HIV replication; also recorded: complete or virtually complete inhibition of p24
Kd [2]: 0.28 ± 0.08 µM

(KKK)2*LKBBALY [Peptide A2]
Kd [2]: 0.13 ± 0.03 µM

(KKKBBA)2*KLKBBAY [Peptide A9]
Kd [2]: 0.12 ± 0.04 µM

(KKL)2*KKBBAKBBAY [Peptide A14]
Kd [2]: 0.17 ± 0.05 µM

(KKL)2*LKKBBAY [Peptide A12]
Kd [2]: 0.33 ± 0.1 µM

(KLK)2*KKKBBAY [Peptide A11]
inhibition of the production of p24 [1]: 40%
Kd [2]: 1.43 ± 0.87 µM

(KLK)2*LKKBBAY [Peptide A10]
Kd [2]: 0.3 ± 0.04 µM

(LLK)2*KKBBAKY [Peptide A13]
Kd [2]: 0.21 ± 0.03 µM

Suc-TRQARRNRRRRWRERQRAAAAR-NH2 [Rev17]
Kd [4]: 0.1 µM
